Assay results as given in ChEMBL document CHEMBL3351669, “Oxidized derivatives of macroline, sarpagine, and pleiocarpamine alkaloids from Alstonia angustifolia” (J Nat Prod, 2014).

Tests used:
Assay type in all cases: functional, cell-based
KB = assay: Cytotoxicity against vincristine-sensitive human KB cells
Procedure, shortened: (§1)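 Alkaloids tested alone, without vincristine, in parallel on vincristine-sensitive KB and vincristine-resistant KB/VJ300 cells. IC50 determined, in μg/mL.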

[1] = Cytotoxicity against vincristine-resistant human KB/VJ300 cells; procedure, shortened: as §1
[2] = Cytotoxicity against multi-drug resistant human KB/VJ300 cells in presence of 0.1 ug/ml vincristine
Procedure, shortened: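 Multidrug-resistance reversal test in vincristine-resistant KB/VJ300 cells. Test alkaloid is co-applied with vincristine at 0.1 μg/mL (0.12 μM). The IC50 of the test alkaloid is determined under this co-treatment, in μg/mL.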

SMILES | IC50 (KB) [µg/mL] | IC50 [1] [µg/mL] | IC50 [2] [µM]
C[C@@H]1OC[C@@H]2[C@@H](C[C@H]3c4c(c5ccccc5n4C)C[C@@H]2N3C)[C@H]1CO [MACROCARPINE B] | > 25 | > 25 | –
CC(O)C[C@@H]1C[C@@H]2N3COC[C@H]1[C@@H]3C[C@]21C(=O)N(C)c2ccccc21 (some centres not stated) | > 25 | > 25 | –
C[C@@H]1OC[C@@H]2[C@@H](C[C@H]3c4[nH]c5ccccc5c4C[C@@H]2N3C)[C@@H]1CO | > 25 | > 25 | –
C[C@H](O)C1=CN2[C@H]3C[C@H]1[C@@H](CO)[C@@H]2C[C@@]31C(=O)N(C)c2ccccc21 | > 25 | > 25 | –
CN1[C@H]2C[C@H]3C(=O)OC[C@H]3[C@@H]1Cc1c2n(C)c2ccccc12 | > 25 | > 25 | –
C/C=C1/CN2CCc3c4n(c5ccccc35)[C@H](C(=O)OC)[C@H]1C[C@@H]42 | > 25 | > 25 | 40
CC(=O)C[C@@H]1C[C@H]2c3c(c4ccccc4n3C)C[C@@H]([C@@H]1CO)N2C | > 25 | > 25 | –
C/C=C1/CN2CC(=O)c3c4n(c5ccccc35)[C@H](C(=O)OC)[C@H]1C[C@@H]42 | > 25 | > 25 | –
C/C=C1\C(=O)OC[C@H]2[C@@H]3Cc4c(n(C)c5ccccc45)[C@H](C[C@@H]12)N3 | > 25 | > 25 | –
C[C@H](O)C1=CN2[C@H]3C[C@H]1[C@@H](CO)[C@@H]2Cc1c3n(C)c2ccccc12 | > 25 | > 25 | –
CC(O)C[C@@H]1C[C@@H]2N[C@@H](C[C@]23C(=O)N(C)c2ccccc23)[C@@H]1CO (some centres not stated) | > 25 | > 25 | –
CC(=O)C1=COC[C@H]2[C@@H]3C[C@]4(C(=O)N(C)c5ccccc54)[C@H](C[C@@H]12)N3 | > 25 | > 25 | –
C[C@H](O)C[C@H]1C[C@@H]2N3COC[C@@H]1[C@@H]3CC21C(=O)N(C)c2ccccc21 (some centres not stated) | > 25 | > 25 | –
C[C@@H]1OC[C@@H]2[C@@H](C[C@@H]3N[C@H]2Cc2c3n(C)c3ccccc23)[C@@H]1CO | > 25 | > 25 | –
C/C=C1/CN2CC[C@@]3(O)c4ccccc4N4[C@H](C(=O)OC)[C@H]1C[C@H]2[C@@H]43 | > 25 | > 25 | –
C[C@H]1OC[C@@H]2[C@H]3C[C@H]4c5c(c6ccccc6n5C)C[C@@H]2[N+]4(C)[C@H](O)[C@H]31 | > 25 | > 25 | –
CN1[C@H]2C[C@@H]3[C@@H](CO[C@@]4(C)OC(=O)C[C@@H]34)[C@@H]1Cc1c2n(C)c2ccccc12 | > 25 | > 25 | –
C[C@H](O)C[C@@H]1C[C@@H]2N[C@@H](C[C@@]23C(=O)N(C)c2ccccc23)[C@@H]1CO | > 25 | > 25 | –
CC(=O)C1=COC[C@@H]2[C@H]1C[C@H]1c3[nH]c4ccccc4c3C[C@@H]2N1C | > 25 | > 25 | –
C/C=C1/CN2CC[C@]3(O)c4ccccc4N4[C@H](C(=O)OC)[C@H]1C[C@H]2[C@@H]43 | > 25 | > 25 | –
C[C@@H]1OC[C@@H]2[C@H]3C[C@@H]4N([C@H](O)C13)[C@H]2C[C@@]41C(=O)N(C)c2ccccc21 | > 25 | > 25 | –

SMILES | IC50 (KB) [µg/mL] | IC50 [1] [µg/mL] | IC50 [2] [µM]
CC(=O)C1=COC[C@@H]2[C@H]1C[C@H]1c3c(c4ccccc4n3C)C[C@@H]2N1C [ALSTONERINE] | > 25 | > 25 | 10
C[C@@H]1OC[C@@H]2[C@H]3C[C@H]4c5c(c6ccccc6n5C)C[C@@H]2N4[C@H](O)[C@H]31 | > 25 | > 25 | 40
C[C@H](O)C[C@@H]1C[C@@H]2N[C@@H](C[C@@]23C(=O)Nc2ccccc23)[C@@H]1CO | > 25 | > 25 | –
C[C@@H]1OC[C@@H]2[C@@H](C[C@H]3c4c(c5ccccc5n4C)C[C@@H]2N3C)[C@@H]1CO | > 25 | > 25 | –
C[C@@H]1OC[C@@H]2[C@@H](C[C@H]3c4[nH]c5ccccc5c4C[C@@H]2N3C)[C@H]1CO | > 25 | > 25 | –
COc1ccc2c(c1)c1c(n2C)[C@@H]2C[C@H]3[C@@H](CO)[C@H](C)OC[C@H]3[C@H](C1)N2C | > 25 | > 25 | –
C[C@@H]1OC[C@@H]2[C@@H](C[C@H]3c4c(c5ccccc5n4C)C[C@@H]2N3C)[C@@H]1C=O [Talcarpine] | > 25 | > 25 | –
C/C=C1/CN2[C@H]3C[C@H]1C(CO)[C@@H]2C[C@]31Nc2ccccc2C1=O (some centres not stated) | > 25 | > 25 | –
COc1ccc2c(c1)c1c(n2C)[C@@H]2C[C@H]3C(=O)OC[C@H]3[C@H](C1)N2C | > 25 | > 25 | –
C/C=C1/CN2[C@H]3C[C@H]1C(CO)[C@@H]2Cc1c3[nH]c2ccccc12 (some centres not stated) | > 25 | > 25 | –
C/C=C1\C(=O)OC[C@H]2[C@@H]3Cc4c(n(C)c5ccc(OC)cc45)[C@H](C[C@@H]12)N3 | > 25 | > 25 | 40
C[C@@H]1OC[C@@H]2[C@@H](C[C@@H]3N[C@H]2Cc2c3n(C)c3ccccc23)[C@H]1CO | > 25 | > 25 | –
CC(=O)C(CC(=O)O)[C@@H]1C[C@H]2c3c(c4ccccc4n3C)C[C@@H]([C@@H]1CO)N2C (some centres not stated) | > 25 | > 25 | –
CC(=O)C1=COC[C@H]2[C@@H]3C[C@]4(C(=O)Nc5ccccc54)[C@H](C[C@@H]12)N3 | > 25 | > 25 | –
CC(=O)O[C@@H]1[C@@H]2[C@@H]3C[C@H]4c5c(c6ccccc6n5C)C[C@@H]([C@@H]3CO[C@H]2C)N14 | > 25 | > 25 | 40
CC1=C(C=O)[C@@H]2C[C@H]3c4c(c5ccccc5n4C)C[C@@H]([C@@H]2CO1)N3C [ALSTONERINAL] | > 25 | > 25 | –
C[C@H]1OC[C@@H]2[C@@H](C[C@H]3c4c(c5ccccc5n4C)C[C@@H]2N3C)[C@@H]1C=O | > 25 | > 25 | –
CC1=C(C=O)[C@@H]2C[C@H]3c4[nH]c5ccccc5c4C[C@@H]([C@@H]2CO1)N3C | > 25 | > 25 | –
CC(=O)C[C@@H]1C[C@@H]2N3[C@@H](C)OC[C@H]1[C@@H]3C[C@]21C(=O)N(C)c2ccccc21 | > 25 | > 25 | –
CC(O)C[C@@H]1C[C@@H]2N3COC[C@H]1[C@@H]3C[C@]21C(=O)Nc2ccccc21 (some centres not stated) | > 25 | > 25 | –
